Legend:
[1] = target: Serine/threonine-protein kinase PAK 4 (Homo sapiens) (UniProt O96013); assay: Inhibition of PAK4 at 10 uM
[2] = target: Mitogen-activated protein kinase 8 (Homo sapiens, UniProt P45983); assay: Inhibition of recombinant JNK1 using ser73 of c-jun as substrate preincubated for 15 mins measured after 60 mins by TR-FRET assay
Summary of the method: (§1)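 Recombinant JNK enzyme assay run at 10 µM ATP. IC50 values are means of at least three experiments.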

[3] = target: Rho-associated protein kinase 2 (Homo sapiens) (UniProt O75116); assay: Inhibition of ROCK2 at 10 uM
[4] = target: Serine/threonine-protein kinase Chk1 (Homo sapiens) (UniProt O14757); assay: Inhibition of CHEK1 at 10 uM
[5] = target: Serine/threonine-protein kinase PLK2 (Homo sapiens) (UniProt Q9NYY3); assay: Inhibition of PLK2 at 10 uM
[6] = Oxidative metabolic stability in mouse liver microsomes assessed as compound remaining at 1 uM after 30 mins; type: ADME, Microsome; conditions: read-out: Stability
Summary of the method: (§2)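 Test compound was incubated with mouse, rat or human liver microsomes for 30 min. The read-out is percent of parent compound remaining.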

[7] = Half life in rat at 1 mg/kg, iv; type: ADME, organism-based; set-up: dose 1 mg/kg, route intravenous; conditions: in vivo
Summary of the method: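 Rats were given a single intravenous dose of 1 mg/kg. Half-life is reported in min, together with clearance (mL/h/kg).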

[8] = target: Proto-oncogene tyrosine-protein kinase receptor Ret (Homo sapiens) (UniProt P07949); assay: Inhibition of RET at 10 uM
[9] = target: Receptor tyrosine-protein kinase erbB-4 (Homo sapiens) (UniProt Q15303); assay: Inhibition of ERBB4 at 10 uM
[10] = target: cAMP-dependent protein kinase catalytic subunit alpha (Homo sapiens) (UniProt P17612); assay: Inhibition of PRKACA at 10 uM
[11] = target: Tyrosine-protein kinase JAK1 (Homo sapiens) (UniProt P23458); assay: Inhibition of JAK1 at 10 uM
[12] = target: RAC-alpha serine/threonine-protein kinase (Homo sapiens) (UniProt P31749); assay: Inhibition of AKT1 at 10 uM
[13] = AUC in mouse brain at 1 mg/kg, iv; type: ADME, organism-based; set-up: dose 1 mg/kg, route intravenous
Summary of the method: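 Mice were dosed intravenously at 1 mg/kg. Brain exposure was expressed as AUC (ng h/mL) alongside the brain/plasma ratio.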

[14] = target: Macrophage colony-stimulating factor 1 receptor (Homo sapiens) (UniProt P07333); assay: Inhibition of CSF1R at 10 uM
[15] = target: Protein-tyrosine kinase 2-beta (Homo sapiens) (UniProt Q14289); assay: Inhibition of PTK2B at 10 uM
[16] = target: T1, Mitogen-activated protein kinase 1 (Homo sapiens, UniProt P28482); assay: Inhibition of recombinant ERK2 using Ser383 of Elk-1 as substrate preincubated for 15 mins measured after 60 mins by TR-FRET assay
[17] = target: Protein kinase C beta type (Homo sapiens) (UniProt P05771); assay: Inhibition of PRKCB1 at 10 uM
[18] = target: Aurora kinase A (Homo sapiens) (UniProt O14965); assay: Inhibition of AURKA at 10 uM
[19] = target: Mitogen-activated protein kinase 9 (Homo sapiens, UniProt P45984); assay: Inhibition of recombinant JNK2 using ser73 of c-jun as substrate preincubated for 15 mins measured after 60 mins by TR-FRET assay; summary of the method: as §1
[20] = Ratio of drug level in brain to plasma in mouse at 1 mg/kg, iv; type: ADME, organism-based; set-up: dose 1 mg/kg, route intravenous; conditions: read-out: BPR
Summary of the method: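 Single intravenous dose of 1 mg/kg in mice. Brain exposure was reported as brain AUC (ng h/mL), together with the brain-to-plasma ratio.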

[21] = target: Glycogen synthase kinase-3 beta (Homo sapiens) (UniProt P49841); assay: Inhibition of GSK3-beta at 10 uM
[22] = target: Tyrosine-protein kinase ABL1 (Homo sapiens) (UniProt P00519); assay: Inhibition of Abl1 at 10 uM
[23] = target: Platelet-derived growth factor receptor alpha (Homo sapiens) (UniProt P16234); assay: Inhibition of PDGFRA at 10 uM
[24] = target: Receptor-type tyrosine-protein kinase FLT3 (Homo sapiens) (UniProt P36888); assay: Inhibition of FLT3 at 10 uM
Rattus norvegicus [25] = assay: AUC in rat at 2 mg/kg, po; type: ADME, organism-based, Plasma; set-up: dose 2 mg/kg, route oral; conditions: in vivo
Summary of the method: (§3)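 Rats received an oral dose of 2 mg/kg. Plasma AUC is reported in nmol h/mL. Oral bioavailability (F%) was calculated against a 1 mg/kg intravenous dose.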

[26] = Oxidative metabolic stability in rat liver microsomes assessed as compound remaining at 1 uM after 30 mins; type: ADME, Microsome; conditions: read-out: Stability; summary of the method: as §2
[27] = target: Cyclin-dependent kinase 1/cyclin B1 (Homo sapiens) (UniProt P06493+P14635); assay: Inhibition of CDK1/Cyclin B1 at 10 uM; type: protein-complex assay
[28] = target: Calcium/calmodulin-dependent protein kinase type II subunit alpha (Homo sapiens) (UniProt Q9UQM7); assay: Inhibition of CAMK2A at 10 uM
[29] = target: T2, Mitogen-activated protein kinase 10 (Homo sapiens, UniProt P53779); assay: Inhibition of recombinant JNK3 using ser73 of c-jun as substrate preincubated for 15 mins measured after 60 mins by TR-FRET assay; summary of the method: as §1
[30] = target: Tyrosine-protein kinase Lck (Homo sapiens) (UniProt P06239); assay: Inhibition of LCK at 10 uM
[31] = target: Cyclin-dependent kinase 2/cyclin A (Homo sapiens) (UniProt P24941+P20248+P78396); assay: Inhibition of CDK2/Cyclin A at 10 uM; type: protein-complex assay
MDR1 = assay: Efflux ratio of permeability across MDCK2 expressing MDR1 at 5 uM after 120 mins by LC/MS/MS method; type: ADME, Canis lupus familiaris, MDCK-II; conditions: dog, MDCK-MDR1
[32] = target: T1, Mitogen-activated protein kinase 1; assay: Inhibition of ERK2 at 10 uM
[33] = target: T2, Mitogen-activated protein kinase 10; assay: Inhibition of JNK3 at 10 uM using 100 uM of ATP
[34] = target: Dual specificity protein kinase CLK1 (Homo sapiens) (UniProt P49759); assay: Inhibition of CLK1 at 10 uM
[35] = target: Leucine-rich repeat serine/threonine-protein kinase 2 (Homo sapiens) (UniProt Q5S007); assay: Inhibition of LRRK2 at 10 uM
[36] = target: Cyclin-dependent kinase 5/CDK5 activator 1 (Homo sapiens) (UniProt Q00535+Q15078); assay: Inhibition of CDK5/P25 at 10 uM; type: protein-complex assay
Cortical neurone = assay: Neuroprotective activity in human cerebral cortical neurons assessed as reversal of amyloid beta-induced neuronal damage after 2 to 3 days; type: functional
Summary of the method: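 Human cortical neurons were exposed to amyloid-β in a neurotoxicity assay. Neuroprotection by the inhibitor was expressed as an EC50.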

[37] = target: Mitogen-activated protein kinase 14 (Homo sapiens, UniProt Q16539); assay: Inhibition of recombinant p38alpha Thr69/71 of ATF-2 as substrate preincubated for 15 mins measured after 60 mins by TR-FRET assay
[38] = target: Dual specificity tyrosine-phosphorylation-regulated kinase 1B (Homo sapiens) (UniProt Q9Y463); assay: Inhibition of DYRK1B at 10 uM
[39] = target: Serine/threonine-protein kinase PLK1 (Homo sapiens) (UniProt P53350); assay: Inhibition of PLK1 at 10 uM
[40] = target: Tyrosine-protein kinase SYK (Homo sapiens) (UniProt P43405); assay: Inhibition of SYK at 10 uM
[41] = Apparent permeability from apical to basolateral side of MDCK2 cells at 5 uM after 120 mins by LC/MS/MS method; type: ADME, cell-based, Canis lupus familiaris, MDCK-II; conditions: dog, MDCK
[42] = Oxidative metabolic stability in human liver microsomes assessed as compound remaining at 1 uM after 30 mins; type: ADME, Microsome; conditions: read-out: Stability; summary of the method: as §2
[43] = target: Serine/threonine-protein kinase MARK2 (Homo sapiens) (UniProt Q7KZI7); assay: Inhibition of MARK2 at 10 uM
[44] = target: Receptor-interacting serine/threonine-protein kinase 2 (Homo sapiens) (UniProt O43353); assay: Inhibition of RIPK2 at 10 uM
[45] = test system: RAF proto-oncogene serine/threonine-protein kinase (Homo sapiens), P04049 [Y340D,Y341D]; assay: Inhibition of c-Raf Y340D Y341D mutant at 10 uM using 100 uM of ATP
[46] = target: Serine/threonine-protein kinase PLK3 (Homo sapiens) (UniProt Q9H4B4); assay: Inhibition of PLK3 at 10 uM
[47] = target: Insulin receptor (Homo sapiens) (UniProt P06213); assay: Inhibition of INSR at 10 uM
[48] = target: PI3-kinase p110-alpha/p85-alpha (Homo sapiens) (UniProt P27986+P42336); assay: Inhibition of PIK3CA/PIK3R1 at 10 uM; type: protein-complex assay
Rattus norvegicus [49] = assay: Oral bioavailability in rat at 2 mg/kg; type: ADME, organism-based; conditions: in vivo; summary of the method: as §3
[50] = target: Serine/threonine-protein kinase 3 (Homo sapiens) (UniProt Q13188); assay: Inhibition of STK3 at 10 uM

T2 sequence (P53779 whole entry): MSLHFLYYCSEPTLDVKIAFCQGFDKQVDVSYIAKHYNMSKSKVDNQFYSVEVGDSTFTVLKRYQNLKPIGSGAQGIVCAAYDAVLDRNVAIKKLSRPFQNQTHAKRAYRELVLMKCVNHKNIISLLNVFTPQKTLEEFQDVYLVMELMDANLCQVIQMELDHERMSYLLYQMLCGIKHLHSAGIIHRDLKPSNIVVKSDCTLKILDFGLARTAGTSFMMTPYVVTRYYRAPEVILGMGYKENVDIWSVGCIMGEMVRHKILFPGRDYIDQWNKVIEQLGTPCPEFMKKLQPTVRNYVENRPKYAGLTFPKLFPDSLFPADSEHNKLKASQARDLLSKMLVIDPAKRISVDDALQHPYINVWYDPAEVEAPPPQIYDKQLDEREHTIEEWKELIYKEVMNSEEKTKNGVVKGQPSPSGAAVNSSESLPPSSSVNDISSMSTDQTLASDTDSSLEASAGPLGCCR
T1 sequence (P28482 whole entry): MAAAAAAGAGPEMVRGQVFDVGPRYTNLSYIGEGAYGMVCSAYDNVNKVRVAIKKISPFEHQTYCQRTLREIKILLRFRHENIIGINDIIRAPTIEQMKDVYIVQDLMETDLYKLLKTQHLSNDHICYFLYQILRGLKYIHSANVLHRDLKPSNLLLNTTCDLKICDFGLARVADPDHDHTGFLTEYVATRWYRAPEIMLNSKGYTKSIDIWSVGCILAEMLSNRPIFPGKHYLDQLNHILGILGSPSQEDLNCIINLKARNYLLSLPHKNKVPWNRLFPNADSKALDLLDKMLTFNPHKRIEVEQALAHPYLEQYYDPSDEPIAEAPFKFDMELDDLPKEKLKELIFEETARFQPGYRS
Sequence of Mitogen-activated protein kinase 14 (Q16539 whole entry): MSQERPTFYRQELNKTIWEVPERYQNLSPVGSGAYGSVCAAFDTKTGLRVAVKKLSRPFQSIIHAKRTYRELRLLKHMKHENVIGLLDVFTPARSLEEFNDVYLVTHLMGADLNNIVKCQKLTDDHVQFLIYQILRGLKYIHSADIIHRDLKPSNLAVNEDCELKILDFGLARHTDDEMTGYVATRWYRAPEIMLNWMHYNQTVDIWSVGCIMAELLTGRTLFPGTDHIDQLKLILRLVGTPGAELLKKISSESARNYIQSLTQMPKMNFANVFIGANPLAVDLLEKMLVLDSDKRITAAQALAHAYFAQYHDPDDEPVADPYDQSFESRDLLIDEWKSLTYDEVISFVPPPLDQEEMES
Sequence of Serine/threonine-protein kinase PLK3 (Homo sapiens) (Q9H4B4 whole entry, looked up): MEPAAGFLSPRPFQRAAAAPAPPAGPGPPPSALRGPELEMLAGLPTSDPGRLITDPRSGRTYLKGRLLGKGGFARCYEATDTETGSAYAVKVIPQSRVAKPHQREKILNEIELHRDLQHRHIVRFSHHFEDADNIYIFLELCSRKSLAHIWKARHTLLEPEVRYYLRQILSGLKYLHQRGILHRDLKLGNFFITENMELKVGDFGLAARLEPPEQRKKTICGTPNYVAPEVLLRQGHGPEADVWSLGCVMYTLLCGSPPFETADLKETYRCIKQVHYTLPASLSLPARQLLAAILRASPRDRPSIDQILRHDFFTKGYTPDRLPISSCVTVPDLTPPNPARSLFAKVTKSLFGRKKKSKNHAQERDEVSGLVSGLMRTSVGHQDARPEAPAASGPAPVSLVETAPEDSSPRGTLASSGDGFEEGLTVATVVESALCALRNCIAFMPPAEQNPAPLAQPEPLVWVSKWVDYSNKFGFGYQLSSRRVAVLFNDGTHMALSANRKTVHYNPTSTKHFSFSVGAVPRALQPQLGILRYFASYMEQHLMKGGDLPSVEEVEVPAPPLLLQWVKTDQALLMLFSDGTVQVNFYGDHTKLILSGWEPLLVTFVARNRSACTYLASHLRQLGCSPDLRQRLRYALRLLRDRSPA
Sequence of Insulin receptor (Homo sapiens) (P06213 28-758 limits assumed): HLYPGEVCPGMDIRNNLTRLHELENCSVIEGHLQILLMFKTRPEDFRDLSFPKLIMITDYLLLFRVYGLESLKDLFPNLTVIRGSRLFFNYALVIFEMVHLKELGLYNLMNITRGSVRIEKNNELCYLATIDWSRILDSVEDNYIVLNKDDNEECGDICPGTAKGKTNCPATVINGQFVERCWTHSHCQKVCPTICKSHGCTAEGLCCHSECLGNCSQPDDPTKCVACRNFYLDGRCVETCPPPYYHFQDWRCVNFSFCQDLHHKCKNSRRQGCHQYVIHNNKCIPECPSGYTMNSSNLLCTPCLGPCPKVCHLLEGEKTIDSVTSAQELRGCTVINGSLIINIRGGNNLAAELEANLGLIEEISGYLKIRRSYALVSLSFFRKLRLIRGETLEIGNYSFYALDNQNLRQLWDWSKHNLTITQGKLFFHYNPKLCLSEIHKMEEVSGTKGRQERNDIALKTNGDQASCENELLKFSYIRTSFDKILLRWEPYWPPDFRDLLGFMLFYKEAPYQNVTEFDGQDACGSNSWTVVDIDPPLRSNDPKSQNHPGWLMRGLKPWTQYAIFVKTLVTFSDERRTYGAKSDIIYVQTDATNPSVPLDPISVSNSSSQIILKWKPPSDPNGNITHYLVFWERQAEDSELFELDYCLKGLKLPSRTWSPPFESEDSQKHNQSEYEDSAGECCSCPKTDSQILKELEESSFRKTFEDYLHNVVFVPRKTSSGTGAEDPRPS
Sequence of Insulin receptor (Homo sapiens) (P06213 763-1382 limits assumed): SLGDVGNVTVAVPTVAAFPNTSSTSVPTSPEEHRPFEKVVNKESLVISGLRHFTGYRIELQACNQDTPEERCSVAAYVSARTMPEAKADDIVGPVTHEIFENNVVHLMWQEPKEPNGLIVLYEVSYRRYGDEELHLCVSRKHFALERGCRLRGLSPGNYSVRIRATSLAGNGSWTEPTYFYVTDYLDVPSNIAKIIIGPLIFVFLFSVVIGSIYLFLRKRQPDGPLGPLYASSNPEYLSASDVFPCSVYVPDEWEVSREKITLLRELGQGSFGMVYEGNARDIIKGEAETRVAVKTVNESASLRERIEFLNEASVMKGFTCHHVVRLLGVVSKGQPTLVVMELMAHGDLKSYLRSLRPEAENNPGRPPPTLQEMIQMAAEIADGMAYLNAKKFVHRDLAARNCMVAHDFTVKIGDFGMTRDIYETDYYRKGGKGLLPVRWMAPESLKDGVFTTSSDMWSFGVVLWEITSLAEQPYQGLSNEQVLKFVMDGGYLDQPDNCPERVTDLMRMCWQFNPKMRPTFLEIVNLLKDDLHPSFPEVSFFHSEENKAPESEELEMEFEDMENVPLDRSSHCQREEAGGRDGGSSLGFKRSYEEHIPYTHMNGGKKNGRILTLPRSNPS
Sequence of Serine/threonine-protein kinase PAK 4 (Homo sapiens) (O96013 whole entry, looked up): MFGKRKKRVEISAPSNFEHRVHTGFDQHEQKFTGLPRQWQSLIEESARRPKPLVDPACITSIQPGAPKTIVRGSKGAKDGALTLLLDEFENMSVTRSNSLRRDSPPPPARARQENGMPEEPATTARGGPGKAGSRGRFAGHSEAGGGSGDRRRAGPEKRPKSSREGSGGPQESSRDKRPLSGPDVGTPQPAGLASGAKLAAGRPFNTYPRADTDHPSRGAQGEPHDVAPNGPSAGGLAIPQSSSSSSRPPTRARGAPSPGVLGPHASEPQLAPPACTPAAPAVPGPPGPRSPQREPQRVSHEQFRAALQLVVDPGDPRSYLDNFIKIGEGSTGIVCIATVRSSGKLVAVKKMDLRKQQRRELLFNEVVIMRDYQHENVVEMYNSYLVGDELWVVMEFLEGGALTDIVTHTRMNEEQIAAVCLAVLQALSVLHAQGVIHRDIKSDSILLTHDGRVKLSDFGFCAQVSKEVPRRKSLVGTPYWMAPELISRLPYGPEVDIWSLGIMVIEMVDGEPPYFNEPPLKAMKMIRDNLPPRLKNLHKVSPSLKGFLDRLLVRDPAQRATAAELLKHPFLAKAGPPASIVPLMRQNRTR
Sequence of Protein-tyrosine kinase 2-beta (Homo sapiens) (Q14289 whole entry, looked up): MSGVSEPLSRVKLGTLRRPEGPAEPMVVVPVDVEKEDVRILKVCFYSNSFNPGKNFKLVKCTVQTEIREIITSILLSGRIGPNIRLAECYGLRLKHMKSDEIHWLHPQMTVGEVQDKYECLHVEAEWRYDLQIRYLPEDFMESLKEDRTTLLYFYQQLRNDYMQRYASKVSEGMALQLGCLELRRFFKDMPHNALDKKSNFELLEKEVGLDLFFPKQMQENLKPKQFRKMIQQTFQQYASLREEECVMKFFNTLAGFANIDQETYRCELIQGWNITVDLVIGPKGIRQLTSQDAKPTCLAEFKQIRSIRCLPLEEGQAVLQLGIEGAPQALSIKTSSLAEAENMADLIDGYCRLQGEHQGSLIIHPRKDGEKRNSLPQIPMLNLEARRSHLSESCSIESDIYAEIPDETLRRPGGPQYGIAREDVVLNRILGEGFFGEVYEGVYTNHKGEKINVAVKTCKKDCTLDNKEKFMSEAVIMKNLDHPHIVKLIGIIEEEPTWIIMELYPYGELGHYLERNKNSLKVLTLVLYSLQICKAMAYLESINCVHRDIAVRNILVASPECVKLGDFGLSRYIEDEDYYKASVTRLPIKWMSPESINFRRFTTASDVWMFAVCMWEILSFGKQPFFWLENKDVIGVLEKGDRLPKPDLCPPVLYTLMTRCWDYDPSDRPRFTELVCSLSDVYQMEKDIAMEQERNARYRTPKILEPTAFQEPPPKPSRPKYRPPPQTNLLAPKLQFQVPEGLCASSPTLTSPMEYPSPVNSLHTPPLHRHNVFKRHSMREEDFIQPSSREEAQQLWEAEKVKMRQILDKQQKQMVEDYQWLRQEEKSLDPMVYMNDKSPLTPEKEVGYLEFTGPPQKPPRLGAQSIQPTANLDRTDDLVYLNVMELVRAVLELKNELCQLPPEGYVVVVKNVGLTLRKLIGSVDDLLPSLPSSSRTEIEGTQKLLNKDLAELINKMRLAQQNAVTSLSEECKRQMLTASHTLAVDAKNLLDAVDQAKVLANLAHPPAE

O=C(Cn1c(=O)ccc2cc(C(F)(F)F)ccc21)Nc1scc(Br)c1-c1ncn[nH]1
inhibition [1]: 3% | IC50 [2]: 2 nM | inhibition [3]: 11% | inhibition [4]: 10% | inhibition [5]: 10% | remaining at 0.5 h, 1 µM [6]: 58% | half-life [7]: 4.6 min | inhibition [8]: 4% | inhibition [9]: -2% | inhibition [10]: 0% | inhibition [11]: 0% | inhibition [12]: 2% | AUC [13]: 235 ng·h/mL | inhibition [14]: -2% | inhibition [15]: -5% | IC50 [16]: > 50000 nM | inhibition [17]: 4% | inhibition [18]: 5% | IC50 [19]: 5 nM | Kp [20]: 0.7 | inhibition [21]: 5% | inhibition [22]: 0% | inhibition [23]: 0% | inhibition [24]: 7% | AUC (Rattus norvegicus [25]): 1310 ng·h/mL | remaining at 0.5 h, 1 µM [26]: 35% | inhibition [27]: 1% | inhibition [28]: 4% | IC50 [29]: 9 nM | inhibition [30]: 8% | inhibition [31]: 2% | efflux ratio at 2 h, 5 µM (MDR1): 0.61 | inhibition [32]: -2% | inhibition [33]: 96% | inhibition [34]: 5% | inhibition [35]: 13% | inhibition [36]: 2% | EC50 (Cortical neurone): 2900 nM | IC50 [37]: > 50000 nM | inhibition [38]: 11% | inhibition [39]: 3% | inhibition [40]: 15% | Papp A→B at 2 h, 5 µM [41]: 3.62 ×10⁻⁶ cm/s | remaining at 0.5 h, 1 µM [42]: 67% | inhibition [43]: 4% | inhibition [44]: -7% | inhibition [45]: 10% | inhibition [46]: -8% | inhibition [47]: -3% | inhibition [48]: 6% | F (Rattus norvegicus [49]): 34% | inhibition [50]: 4%

From ChEMBL document CHEMBL1821697, “Design and synthesis of brain penetrant selective JNK inhibitors with improved pharmacokinetic properties for the prevention of neurodegeneration” (Bioorg Med Chem Lett, 2011)
